From ChEMBL document CHEMBL1122273, “5-sulfamoylorthanilic acids, a sulfonamide series with salidiuretic activity” (J Med Chem, 1983)
Active and inactive are the calls of the source. The rule behind the calls is not given here.

Key:
Canis familiaris [1] = experiment: Saluretic activity in the dog measured as concentration of Na+ in urinary excretion (2 animals/dose) at (dose 1.56 mg/Kg, po); type: functional, Canis lupus familiaris, Urine
How it was run: (§1)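 Male beagles trained to rest on a table and to accept stomach tube and catheter. Food withdrawn 24 h before, tap water ad libitum. Bladder emptied by catheter, then 20 mL/kg tap water by stomach tube. Catheterized hourly up to 8 h with 4 mL/kg water orally each time; first 2 h urine served as control. Oral dosing after second catheterization. Pooled 1–6 h urine; Na⁺/K⁺ by flame photometry, Cl⁻ argentometrically.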

Canis familiaris [2] = experiment: Diuretic activity in the dog (2 animals/dose) at (dose 1.56 mg/Kg), when administered perorally; type: functional, Canis lupus familiaris, Urine
How it was run: (§2)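 Trained male beagles, fasted 24 h with tap water ad libitum. Bladder emptied by catheter, then 20 mL/kg tap water by stomach tube, with 4 mL/kg water at each hourly catheterization up to 8 h. The first 2 h of urine served as control. Oral dosing came after the second catheterization, and 1–6 h urine was pooled. Na⁺ and K⁺ were measured by flame photometry, Cl⁻ argentometrically, in mequiv/kg.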

Canis familiaris [3] = experiment: Saluretic activity in the dog measured as concentration of K+ in urinary excretion (2 animals/dose) at (dose 1.56 mg/Kg, po); type: functional, Canis lupus familiaris, Urine; how it was run: as §1
Canis familiaris [4] = experiment: Salidiuretic activity on the basis of the 1.56 mg/Kg po dog assay; Compound was highly active; type: functional, organism-based; settings: Canis lupus familiaris; Urine
Canis familiaris [5] = experiment: Saluretic activity in the dog measured as concentration of Cl - in urinary excretion (2 animals/dose) at (dose 1.56 mg/Kg, po); type: functional, Canis lupus familiaris, Urine
How it was run: (§3)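 Male beagles trained to the procedures, food withdrawn 24 h before, tap water ad libitum. Bladder emptied by catheter, then 20 mL/kg tap water by stomach tube, plus 4 mL/kg orally at each hourly catheterization up to 8 h. The first 2 h of urine served as control. Compound given orally after the second catheterization. Urine from 1–6 h post-dose pooled; Na⁺ and K⁺ by flame photometry, Cl⁻ argentometrically, in mequiv/kg.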

Rattus norvegicus [6] = species on record: Rattus norvegicus; experiment: Diuretic activity in the rats, determined by a modified Lipschitz test; type: functional, Urine
How it was run: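 Modified Lipschitz test: rats deprived of water 24 h, grouped in threes of similar weight in diuresis funnels. Oral dose of 50 mg/kg, suspended in 2% starch solution, by stomach tube.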

Rattus norvegicus [7] = species on record: Rattus norvegicus; experiment: Saluretic activity in the rat measured as concentration of chloride in urine; type: functional
How it was run: (§4)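 Rats deprived of food 24 h, water ad libitum, dosed 50 mg/kg by stomach tube as suspension in 2% starch, no extra water load. Groups of three in diuresis funnels; urine over first 5 h collected. Na⁺ and K⁺ by flame photometry, Cl⁻ argentometrically; expressed as mequiv/kg.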

Rattus norvegicus [8] = species on record: Rattus norvegicus; experiment: Saluretic activity in the rat measured as concentration of K+ in urine; type: functional; how it was run: as §4
Rattus norvegicus [9] = experiment: Salidiuretic activity on the basis of the 50 mg/kg po rat assay; Compound was moderately active active; type: functional, organism-based; set-up: dose 50 mg/kg; settings: Urine
[10] = It is the ratio, measured as saluretic activity in the dog as concentration of Na+ in urinary excretion (dose 1.56 mg/Kg, po) to that of K; type: functional, Urine; how it was run: as §2
[11] = It is the ratio, measured as saluretic activity in the dog as concentration of Cl- in urinary excretion (dose 1.56 mg/Kg, po) to that of (Na+)+(K+); type: functional, Urine; how it was run: as §2
Rattus norvegicus [12] = species on record: Rattus norvegicus; experiment: Saluretic activity in the rat measured as concentration of Na+ in urine; type: functional; how it was run: as §4
Canis familiaris [13] = experiment: Salidiuretic activity on the basis of the 1.56 mg/Kg perorally in dog assay; compound is found to be highly active.; type: functional, organism-based; settings: Canis lupus familiaris; Urine
Rattus norvegicus [14] = experiment: Salidiuretic activity on the basis of the 50 mg/kg perorally in rat assay; compound is found to be highly active.; settings: Urine
Canis familiaris [15] = experiment: Salidiuretic activity on the basis of the 1.56 mg/Kg perorally dog assay; Compound was highly active; type: functional, organism-based; settings: Canis lupus familiaris; Urine
Rattus norvegicus [16] = experiment: Salidiuretic activity on the basis of the 50 mg/kg perorally rat assay; Compound was highly active; type: functional, organism-based; set-up: dose 50 mg/kg; settings: Urine
Canis familiaris [17] = experiment: Saluretic activity in the dog measured as concentration of Na+ in urinary excretion (2 animals/dose) at (dose 1.56 mg/Kg, perorally); type: functional, Canis lupus familiaris, Urine; how it was run: as §1
Canis familiaris [18] = experiment: Sailuric activity in the dog measured as concentration of Cl - in urinary excretion (2 animals/dose) at (dose 1.56 mg/Kg, po); type: functional, Canis lupus familiaris, Urine; how it was run: as §3
Canis familiaris [19] = experiment: Sailuric activity in the dog measured as concentration of K+ in urinary excretion (2 animals/dose) at (dose 1.56 mg/Kg, po); type: functional, Canis lupus familiaris, Urine; how it was run: as §3
Canis familiaris [20] = experiment: Salidiuretic activity on the basis of the 1.56 mg/Kg po dog assay; compound is found to be active; type: functional, organism-based; settings: Canis lupus familiaris; Urine
Rattus norvegicus [21] = experiment: Salidiuretic activity on the basis of the 50 mg/kg po rat assay; Compound is found to be modetately active; type: functional, organism-based; set-up: dose 50 mg/kg; settings: Urine
[22] = It is the ratio, measured as saluretic activity in the dog as concentration of Cl- in urinary excretion (dose 1.56 mg/Kg, perorally) to that of (Na+)+(K+); type: functional, Urine; how it was run: as §2
[23] = It is the ratio, measured as saluretic activity in the dog as concentration of Na+ in urinary excretion (dose 1.56 mg/Kg, perorally) to that of K; type: functional, Urine; how it was run: as §2

Question: Which Saluretic activity (Canis familiaris [1]) does the source give for CN(c1ccccc1)c1cc(NCc2ccccc2)c(S(=O)(=O)[O-])cc1S(N)(=O)=O.[Na+] here?
Answer: Its Saluretic activity is 6.59 m equiv 6hr-1 kg-1.

Question: What about the Diuretic activity (Canis familiaris [2]) of the same molecule?
Answer: Its Diuretic activity is 71.7 ml kg-1 6hr-1.

Question: And the Saluretic activity (Canis familiaris [3])?
Answer: Its Saluretic activity is 1.51 m equiv 6hr-1 kg-1.

Question: What about the Saldiuretic activity (Canis familiaris [4]) of the same molecule?
Answer: Its Saldiuretic activity is “Active”.

Question: What about the Saldiuretic activity (Canis familiaris [5]) of the same molecule?
Answer: The Saldiuretic activity was 7.34 m equiv 6hr-1 kg-1.

Question: And the Diuretic activity (Rattus norvegicus [6])?
Answer: The Diuretic activity was 2.6 mL/kg.

Question: What about the Saluretic activity (Rattus norvegicus [7]) of the same molecule?
Answer: Its Saluretic activity is 4 m equiv 5hr-1 kg-1.

Question: And the Saluretic activity (Rattus norvegicus [8])?
Answer: The Saluretic activity was 1.4 m equiv 5hr-1 kg-1.

Question: And the Saldiuretic activity (Rattus norvegicus [9])?
Answer: Its Saldiuretic activity is “Active”.

Question: What about the Ratio [10] of the same molecule?
Answer: The Ratio was 4.4.

Question: What about the Ratio [11] of the same molecule?
Answer: Its Ratio is 0.9.

Question: And the Saluretic activity (Rattus norvegicus [12])?
Answer: The Saluretic activity was 3.5 m equiv 5hr-1 kg-1.

Question: With NCc1ccco1.NS(=O)(=O)c1cc(S(=O)(=O)O)c(NCc2ccco2)cc1Cl as the molecule, how does the Saldiuretic activity (Canis familiaris [13]) read?
Answer: Its Saldiuretic activity is “Active”.

Question: And the Saldiuretic activity (Rattus norvegicus [14])?
Answer: Its Saldiuretic activity is “Active”.

Question: With CN(c1ccccc1)c1cc(NCc2ccco2)c(S(=O)(=O)O)cc1S(N)(=O)=O as the molecule, how does the Saldiuretic activity (Canis familiaris [15]) read?
Answer: The Saldiuretic activity was “Active”.

Question: And the Saldiuretic activity (Rattus norvegicus [16])?
Answer: Its Saldiuretic activity is “Active”.

Question: For NCc1ccccc1.NS(=O)(=O)c1cc(S(=O)(=O)O)c(NCc2ccccc2)cc1Cl, which Saluretic activity (Canis familiaris [17]) is on record?
Answer: Its Saluretic activity is 1.65 m equiv 6hr-1 kg-1.

Question: And the Diuretic activity (Canis familiaris [2])?
Answer: Its Diuretic activity is 40.4 ml kg-1 6hr-1.

Question: What about the Saldiuretic activity (Canis familiaris [18]) of the same molecule?
Answer: The Saldiuretic activity was 2.07 m equiv 6hr-1 kg-1.

Question: What about the Saluretic activity (Canis familiaris [19]) of the same molecule?
Answer: Its Saluretic activity is 0.35 m equiv 6hr-1 kg-1.

Question: What about the Saldiuretic activity (Canis familiaris [20]) of the same molecule?
Answer: The Saldiuretic activity was “Active”.

Question: And the Diuretic activity (Rattus norvegicus [6])?
Answer: Its Diuretic activity is 1.4 mL/kg.

Question: What about the Saluretic activity (Rattus norvegicus [7]) of the same molecule?
Answer: The Saluretic activity was 1.2 m equiv 5hr-1 kg-1.

Question: And the Saluretic activity (Rattus norvegicus [8])?
Answer: The Saluretic activity was 1.4 m equiv 5hr-1 kg-1.

Question: What about the Saldiuretic activity (Rattus norvegicus [21]) of the same molecule?
Answer: The Saldiuretic activity was “Weak activity”.

Question: And the Ratio [22]?
Answer: The Ratio was 1.05.

Question: And the Ratio [23]?
Answer: The Ratio was 4.7.

Question: What about the Saluretic activity (Rattus norvegicus [12]) of the same molecule?
Answer: The Saluretic activity was 1.4 m equiv 5hr-1 kg-1.
